Results on 14 molecules are retold here after ChEMBL document CHEMBL1135174, “The synthesis and structure-activity relationships of 4-aryl-3-aminoquinolin-2-ones: a new class of calcium-dependent, large conductance, potassium (maxi-K) channel openers targeted for post-stroke neuroprotection” (Bioorg Med Chem Lett, 2002).

The Cmax is the peak of the concentration-time curve. By Tmax is commonly meant the time from dosing to the highest level. By Kp is commonly meant the ratio of the level in a tissue or fluid to that in plasma or blood. One may read the half-life as the time needed for the level to fall by half in the phase considered. Low values mean rapid decline, high ones slow decline.

For one data set, the species on record is Xenopus laevis. Description: Tested for the effect on maxi-K-mediated outward current (mSlo) in Xenopus laevis oocytes at 20 uM. It counts as functional, frog. An outline of the steps:
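Two-electrode voltage clamp was run on Xenopus laevis oocytes expressing cloned mSlo maxi-K channels. A single drug concentration was tested in at least five oocytes against iberiotoxin-sensitive outward K+ current. Output is the average percentage change in current relative to the drug-free control (100%).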

Another data set deals with Rattus norvegicus. Description: (§1) Tested for concentration in brain after intravenous administration (4.7 mg/kg) to male rats. The data set is classed as ADME, organism-based. The following applies: in vivo. An outline of the steps:
(§2)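 Male rats got an iv bolus of 4.7 mg/kg, N=3 at each time point. Whole brain and plasma were sampled through 24 h. AUC (ng-h/mL plasma, ng-h/g brain) was calculated by the trapezoidal rule over 0–24 h. Brain/plasma ratio was taken from the AUC values. Cmax, Tmax and elimination half-lives were derived for brain and plasma.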

Data set [1] can be described thus: Tested for plasma concentration after intravenous administration (4.7 mg/kg) to male rats. It counts as ADME, organism-based. The following applies: rat. Summed up: as §2
Data set [2] can be described thus: as §1. The arrangement: dose 4.7 mg/kg, route intravenous. It counts as ADME, organism-based. Particulars: rat. Summed up: as §2
Data set [3] can be described thus: Compound was evaluated for Tmax in brain after intravenous administration in male rats. The data set is classed as ADME, organism-based. Particulars: rat. Summed up: as §2
A short description of data set [4]: Ratio of the AUC values of brain and plasma after intravenous administration (4.7 mg/kg) to male rats was evaluated. It counts as ADME, organism-based. The following applies: rat. An outline of the steps:
as §2

Data set [5] can be described thus: Ratio in brain and plasma after 0.25 hrs of intravenous administration (5 mg/kg) to male rats was evaluated. The data set is classed as ADME, organism-based. The following applies: rat. Summed up:
(§3)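 Male rats got a single iv bolus of 5 mg/kg. Plasma and whole brain were sampled at 0.25 h and 2 h. Plasma is in ng/mL and brain in ng/g wet weight, each the mean of three animals ± standard deviation. Brain detection limit was 50 ng/g. Brain/plasma ratio was computed at each time point.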

Data set [6] is described as follows: Ratio in brain and plasma after 2 hrs of intravenous administration (5 mg/kg) to male rats was evaluated. The data set is classed as ADME, organism-based. The following applies: rat. Summed up:
as §3

Data set [7] is described as follows: Half-life in brain after intravenous administration (4.7 mg/kg) to male rats. The following applies: rat. The data set is classed as ADME, organism-based. An outline of the steps: as §2
Data set [8] in a line: Half-life in plasma after intravenous administration (4.7 mg/kg) to male rats. Particulars: rat. The data set is classed as ADME, organism-based. Summed up:
as §2

Data set [9] can be described thus: Tested for concentration in brain after 0.25 hrs of intravenous administration (5 mg/kg) to male rats. It counts as ADME, organism-based. Particulars: rat. An outline of the steps:
as §3

Data set [10] can be described thus: Tested for concentration in brain after 2 hrs of intravenous administration (5 mg/kg) to male rats. The data set is classed as ADME, organism-based. The following applies: rat. An outline of the steps:
as §3

A short description of data set [11]: Tested for plasma concentration in the after 0.25 hrs of intravenous administration (5 mg/kg) to male rats. The data set is classed as ADME, organism-based. Particulars: rat. Summed up:
as §3

Data set [12] is described as follows: Tested for plasma concentration in the after 2 hrs of intravenous administration (5 mg/kg) to male rats. Particulars: rat. The data set is classed as ADME, organism-based. An outline of the steps:
as §3

A short description of data set [13]: Tested for ratio in brain and plasma after 0.25 hrs of intravenous administration (5 mg/kg) to male rats. The data set is classed as ADME, organism-based. Particulars: rat. Summed up:
as §3

A short description of data set [14]: Tested for ratio in brain and plasma after 2 hrs of intravenous administration (5 mg/kg) to male rats. It counts as ADME, organism-based. The following applies: rat. Summed up:
as §3

A short description of data set [15]: Tested for plasma concentration after 0.25 hrs of intravenous administration (5 mg/kg) to male rats. It counts as ADME, organism-based. The following applies: rat. Summed up:
as §3

Data set [16] is described as follows: Tested for plasma concentration after 2 hrs of intravenous administration (5 mg/kg) to male rats. The data set is classed as ADME, organism-based. The following applies: rat. An outline of the steps:
as §3

`O=S(=O)(Nc1c(O)nc2cc(C(F)(F)F)ccc2c1-c1cc(Cl)ccc1O)C(F)(F)F` showed an Increase in the data set listed under Xenopus laevis of 213%.
`Nc1c(O)nc2ccccc2c1-c1cc(Cl)ccc1O`: the Increase in the data set filed under Xenopus laevis stood at 114%.
The same measure, in the same setting: in the case of `Nc1c(O)nc2c(C(F)(F)F)cccc2c1-c1cc(Cl)ccc1O` it was 112%; in that of `Nc1c(O)nc2ccc(C(F)(F)F)cc2c1-c1ccccc1O`, 137%.
For `Nc1c(O)nc2ccc(C(F)(F)F)cc2c1-c1cc(Cl)ccc1O`, the AUC with Rattus norvegicus was determined as 19300 ng·h/g; in data set [1] it was 2700 ng·h/mL. The same molecule yielded a Cmax in [2] of 1990 ng/g. For the same molecule, the Tmax in [3] came to 4.8 min. In [4], the Kp was found to be 7.1. Also, the Kp at 0.25 h in data set [5] is 1.6. In [6], the Kp at 2 h was 5.3. The figures for the half-life in data set [7] and in [8] were 8.1 h and 7.6 h, respectively. For the same molecule, the concentration at 0.25 h amounted to 1310 ng/g in data set [9] and 802 ng/mL in [11]. Moreover, the concentration at 2 h in data set [10] was determined as 1490 ng/g; in data set [12], 281 ng/mL. Further, the Increase in the data set listed under Xenopus laevis turned out to be 186%.
As to `Nc1c(O)nc2ccc(C(F)(F)F)cc2c1-c1ccccc1`, the Increase in the data set filed under Xenopus laevis came to 111%.
Same read-out and setting: for `Nc1c(O)nc2cccc(C(F)(F)F)c2c1-c1cc(Cl)ccc1O` the value was 191%; for `O=c1[nH]c2cc(C(F)(F)F)ccc2n1-c1cc(Cl)ccc1O`, 132%.
`CS(=O)(=O)Nc1c(O)nc2ccc(C(F)(F)F)cc2c1-c1cc(Cl)ccc1O` yielded an Increase in the data set listed under Xenopus laevis of 164%.
Still for that read-out and setting: for `Nc1c(O)nc2ccc(Cl)cc2c1-c1cc(Cl)ccc1O` the value was 157%; for `COc1ccc(Cl)cc1-c1c(N)c(O)nc2ccccc12`, 108%.
On the same count and under the same terms, for `CC(=O)Nc1c(O)nc2ccc(C(F)(F)F)cc2c1-c1cc(Cl)ccc1O` the value was 120%.
On to `O=S(=O)(Nc1c(O)nc2ccc(C(F)(F)F)cc2c1-c1cc(Cl)ccc1O)C(F)(F)F`, for which the concentration at 0.25 h was less than 50 ng/g in [9] and 1230 ng/mL in data set [11]. In addition, the concentration at 2 h was less than 50 ng/g in data set [10] and 125 ng/mL in data set [12]. For the same molecule, the Increase in the data set listed under Xenopus laevis came to 343%.
In the case of `Nc1c(O)nc2cc(C(F)(F)F)ccc2c1-c1cc(Cl)ccc1O`, the Kp at 0.25 h in data set [13] was found to be 1.3. For the same molecule, in data set [14], the partition ratio (Kp) at 2 h worked out at 4.4. Further, the figures for the concentration at 0.25 h in [9] and in data set [15] were 1470 ng/g and 1170 ng/mL, respectively. The concentration at 2 h was determined as 1480 ng/g in [10] and 339 ng/mL in data set [16]. The molecule further showed an Increase in the data set filed under Xenopus laevis of 159%.
